Screens (PubChem)
An excerpt weighted towards active compounds, which were near 2.5% of everything screened.
bovine MsrA act: bovine methionine sulfoxide reductase A activation | purified bovine MsrA, absorbance read-out | activation, % at 10.6 µM | 0.3% of 360,000 active | AID 602163; in the data active = activation above about 7.5%;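 note: 0% = vehicle and 100% = reference activator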
NadD block: inhibitors of Staphylococcus aureus NadD; AID 602399; purified NadD enzyme, colorimetric absorbance read-out; 0.78% of 360,000 active; inhibition, % at 20 µM; in the data active = inhibition above about 26%
MsrA inhibitor: bovine MsrA inhibition; 0.75% of 360,000 active; purified bovine MsrA, absorbance read-out; AID 651718; inhibition, % at 15.5 µM; in the data active = inhibition above about 4.5%;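 note: 0% = vehicle wells with enzyme and 100% = reference inhibitor wells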
GalR3 antagonist: blocks the human galanin receptor 3; O60755; HEK293 GalR3-CNG cAMP membrane potential fluorescence; galR3 body fused to GalR1 C-terminus; inhibition, % at 3 µM; 0.44% of 360,000 active;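 active = inhibition above the screen-wide average plus 3 SD, cut at about 13% in these data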;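 note: forskolin and galanin both at EC90 stimulate the cells; cAMP rise reported by CNG channel membrane potential dye signal; 0% = forskolin plus galanin with DMSO and 100% = forskolin alone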
Target sequence (O60755 1-299 limits assumed): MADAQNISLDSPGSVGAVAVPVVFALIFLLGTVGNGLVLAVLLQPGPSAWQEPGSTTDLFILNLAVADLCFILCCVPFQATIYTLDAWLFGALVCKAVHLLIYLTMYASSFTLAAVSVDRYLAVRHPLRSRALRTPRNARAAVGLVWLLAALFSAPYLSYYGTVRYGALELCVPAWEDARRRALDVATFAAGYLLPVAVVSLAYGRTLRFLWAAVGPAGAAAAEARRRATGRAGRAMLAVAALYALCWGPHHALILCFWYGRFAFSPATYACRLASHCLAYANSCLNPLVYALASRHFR
NR2E3 ag-1: activates human NR2E3 receptor; Q9Y5X4; CHO-S Gal4-NCOR/VP16-NR2E3 two-hybrid, luciferase; AID 602229; 0.35% of 360,000 active; inhibition of corepressor binding, % at 3.98 µM;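 active = inhibition above the mean of all tested compounds plus 3 SD, cut at about 70% in these data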;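 note: 0% = DMSO with NR2E3 transfected cells and 100% = cells lacking NR2E3 construct; higher means lower luciferase signal from less NR2E3 corepressor binding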
NR2E3 ag-2: agonists of human nuclear receptor NR2E3. Q9Y5X4. GST-NR2E3/biotin-RetCOR TR-FRET, 1536-well. inhibition of corepressor binding, % at 4.78 µM. 0.12% of 320,000 active;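 active = percent inhibition above the cutoff of mean plus 3 SD of all tested compounds, set per screening campaign, cut at about 20% in these data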;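 note: 0% = DMSO wells and 100% = biotin wells as full block of FRET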
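Material: NR2E3–RetCOR corepressor complex / Amount: 1.35 nM GST-NR2E3 / Medium: Tris pH 7.5 / Compound: single nominal compound dose of 4.8 µM / Incubation: 5 h at 4 °C / Technique: TR-FRET, Eu(K)-anti-GST donor, streptavidin-D2 acceptor, ex 340, em 617/671 nm / Read-out basis: percent loss of FRET ratio relative to control wells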
NadD inh conf: confirmation of Staphylococcus aureus NadD inhibitors | shares compounds with NadD block | 13% of 2,000 active | purified S. aureus NadD, colorimetric enzyme assay | AID 624309 | inhibition, % at 20 µM; in the data active = inhibition mostly above about 42%, no sharp cut-off; inactive = mostly below about 42%
Numbers without * were called inactive.

Cc1nnc(SCC(=O)NC2CCCC2)n1-c1ccccc1 was read as bovine MsrA act -2, NadD block -9, MsrA inhibitor 0, GalR3 antagonist -6, NR2E3 ag-1 -14 and NR2E3 ag-2 4.
CC1Cc2ccccc2N1C(=O)CSc1nn2c(=O)c(C(C)(C)C)nnc2s1 (stereo not given) was read as bovine MsrA act -4, NadD block 2, MsrA inhibitor 1, GalR3 antagonist 0, NR2E3 ag-1 -10 and NR2E3 ag-2 -2.
Screening CCOc1c(Cl)cc(CNc2ccc(N3CCCC3)cc2)cc1OC returned bovine MsrA act -2, NadD block 33*, MsrA inhibitor 0, GalR3 antagonist 2, NR2E3 ag-1 -22 and NadD inh conf 2.
Screening COc1ccc(/C=C/C(=O)NC(=S)NNC(=O)c2cnccn2)cc1 returned bovine MsrA act -4, NadD block -3, MsrA inhibitor 1, GalR3 antagonist -3, NR2E3 ag-1 -10 and NR2E3 ag-2 1.
For COC(=O)c1c(C)c(OC(=O)c2c(C)cc(O)c(C=O)c2O)cc(C)c1O the results were bovine MsrA act -3, NadD block -1, NR2E3 ag-1 -11 and NR2E3 ag-2 3.
`O=C(Nc1ccc2nc(-c3ccco3)c(-c3ccco3)nc2c1)N1CCCCCC1` gave NR2E3 ag-2 11.
For Cc1ccc([N+](=O)[O-])cc1-c1ccc(/C=C(\C#N)c2[nH]nc(N)c2C#N)o1 the results were bovine MsrA act -7, NadD block 28*, MsrA inhibitor 1, GalR3 antagonist -7, NR2E3 ag-1 -95, NR2E3 ag-2 -1 and NadD inh conf 5.
For COc1ccc(/C=N/Nc2cc(C)nc3ccccc23)cc1 the results were bovine MsrA act -6, NadD block -7, MsrA inhibitor 0, GalR3 antagonist 2, NR2E3 ag-1 -2 and NR2E3 ag-2 4.
Screening Nc1ccccc1C(=O)NNC(=O)C(=O)/C=C(\O)c1ccccc1 returned bovine MsrA act -4, NadD block 72*, MsrA inhibitor 1, GalR3 antagonist 6, NR2E3 ag-1 -81, NR2E3 ag-2 3 and NadD inh conf 73*.
N=c1scc(-c2ccccc2)n1/N=C/c1ccco1 was read as NadD block 38*, MsrA inhibitor 2, GalR3 antagonist 1, NR2E3 ag-2 0 and NadD inh conf 45.
Screening O=S(=O)(Nc1ccc2c(c1)nc1n2CCN(Cc2ccccc2)C1)c1ccc(Cl)cc1 returned bovine MsrA act -4, NadD block 32*, MsrA inhibitor 2, GalR3 antagonist -6, NR2E3 ag-1 13, NR2E3 ag-2 -1 and NadD inh conf 43.
For CC(OC(=O)/C(C#N)=C/c1ccc(N(C)C)cc1)C(=O)N(C)c1ccccc1 (stereo not given) the results were bovine MsrA act -3, NadD block -7, MsrA inhibitor 1, GalR3 antagonist -6, NR2E3 ag-1 9 and NR2E3 ag-2 1.
O=C(Nc1ccc(N2CCN(C(=O)c3ccco3)CC2)c(Cl)c1)c1cc2ccccc2o1 was read as bovine MsrA act -3, NadD block 13, MsrA inhibitor 1, GalR3 antagonist 0, NR2E3 ag-1 55 and NR2E3 ag-2 0.
`O=C(NCc1ccco1)c1cccc2c1C(=O)c1ccc(N3CCC(Cc4ccccc4)CC3)cc1S2(=O)=O` gave bovine MsrA act -2, NadD block 39*, NR2E3 ag-1 2 and NadD inh conf 5.
Screening COc1ccc(N2CSC3=C(C#N)C(c4cccs4)CC(=O)N3C2)cc1 (stereo not given) returned bovine MsrA act -3, NadD block 2, MsrA inhibitor 0, GalR3 antagonist -5, NR2E3 ag-1 2 and NR2E3 ag-2 9.
